In ChEMBL document CHEMBL3407457, “Microwave-assisted synthesis of certain pyrrolylpyridines, some derived ring systems and their evaluation as anticancer and antioxidant agents” (Eur J Med Chem, 2015):

Experiments:
SN12C = assay: Growth inhibition of human SN12C cells after 48 hrs by sulforhodamine B assay; assay type: functional
Procedure, shortened: (§1)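 NCI-60 five-dose screen: cells incubated 48 h with five concentrations (0.01-100 µM), read by sulforhodamine B protein assay. Log concentration-% growth inhibition curves gave GI50 (50% decrease in net growth), TGI (total growth inhibition) and LC50 (net 50% loss of initial cells). 5-FU positive control.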

[1] = Growth inhibition of human BT549 cells after 48 hrs by sulforhodamine B assay; assay type: functional; details: BT-549, 48 h; procedure, shortened: as §1
NCI-H226 = assay: Growth inhibition of human NCI-H226 cells after 48 hrs by sulforhodamine B assay; assay type: functional; details: NCI-H226, 48 h; procedure, shortened: as §1
[2] = Growth inhibition of human EKVX cells after 48 hrs by sulforhodamine B assay; assay type: functional; procedure, shortened: as §1
[3] = Growth inhibition of human RPMI8226 cells after 48 hrs by sulforhodamine B assay; assay type: functional; details: RPMI-8226, 48 h; procedure, shortened: as §1
[4] = Growth inhibition of human OVCAR4 cells after 48 hrs by sulforhodamine B assay; assay type: functional; details: OVCAR-4, 48 h; procedure, shortened: as §1
SF-268 = assay: Growth inhibition of human SF268 cells after 48 hrs by sulforhodamine B assay; assay type: functional; details: SF-268, 48 h; procedure, shortened: as §1
[5] = Growth inhibition of human HCT116 cells after 48 hrs by sulforhodamine B assay; assay type: functional; details: HCT-116, 48 h; procedure, shortened: as §1
MCF7 = assay: Growth inhibition of human MCF7 cells after 48 hrs by sulforhodamine B assay; assay type: functional; details: MCF7, 48 h; procedure, shortened: as §1
[6] = Antioxidant activity assessed as DPPH radical scavenging activity at 10^-4 M incubated for 30 mins by spectrophotometry; assay type: physicochemical; details: 0.5 h, 100 µM
Procedure, shortened: (§2)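 Compound at 10^-3 or 10^-4 M mixed with methanolic DPPH (0.1 mL of 1 mM stock; 3 mL total volume), shaken, kept in the dark 30 min at room temperature. Absorbance read at 517 nm. Scavenging (%) = (A_control − A_sample)/A_control × 100, where the control is DPPH in methanol alone. BHT served as reference antioxidant. Triplicate, mean ± SD of three independent experiments.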

DU-145 = assay: Growth inhibition of human DU145 cells after 48 hrs by sulforhodamine B assay; assay type: functional; details: DU-145, 48 h; procedure, shortened: as §1
[7] = Growth inhibition of human MOLT4 cells after 48 hrs by sulforhodamine B assay; assay type: functional; details: MOLT-4, 48 h; procedure, shortened: as §1
[8] = Antioxidant activity assessed as DPPH radical scavenging activity at 10^-3 M incubated for 30 mins by spectrophotometry; assay type: physicochemical; details: 0.5 h, 1000 µM; procedure, shortened: as §2
SR = assay: Growth inhibition of human SR cells after 48 hrs by sulforhodamine B assay; assay type: functional; procedure, shortened: as §1
MDA-MB-231 = assay: Growth inhibition of human MDA-MB-231 cells after 48 hrs by sulforhodamine B assay; assay type: functional; details: MDA-MB-231, 48 h; procedure, shortened: as §1
HL-60(TB) = assay: Growth inhibition of human HL-60(TB) cells after 48 hrs by sulforhodamine B assay; assay type: functional; details: HL-60, 48 h
Procedure, shortened: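 NCI-60 five-dose screen, HL-60(TB) being one of the leukemia subpanel lines. Cells exposed to five concentrations (0.01-100 µM) for 48 h. GI50 (concentration giving 50% decrease in net cell growth) read from log concentration-% growth inhibition curves; TGI and LC50 also derived. 5-fluorouracil as positive control.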

HOP-62 = assay: Growth inhibition of human HOP62 cells after 48 hrs by sulforhodamine B assay; assay type: functional; details: HOP-62, 48 h; procedure, shortened: as §1
NCI-H522 = assay: Growth inhibition of human NCI-H522 cells after 48 hrs by sulforhodamine B assay; assay type: functional; details: NCI-H522, 48 h; procedure, shortened: as §1
[9] = Growth inhibition of human HOP92 cells after 48 hrs by sulforhodamine B assay; assay type: functional; details: HOP-92, 48 h; procedure, shortened: as §1
[10] = Growth inhibition of human SF539 cells after 48 hrs by sulforhodamine B assay; assay type: functional; details: SF-539, 48 h; procedure, shortened: as §1
A498 = assay: Growth inhibition of human A498 cells after 48 hrs by sulforhodamine B assay; assay type: functional; details: A498, 48 h; procedure, shortened: as §1
IGROV-1 = assay: Growth inhibition of human IGROV1 cells after 48 hrs by sulforhodamine B assay; assay type: functional; details: IGROV-1, 48 h; procedure, shortened: as §1
[11] = Growth inhibition of human UO31 cells after 48 hrs by sulforhodamine B assay; assay type: functional; details: UO-31, 48 h; procedure, shortened: as §1
[12] = Growth inhibition of human UACC62 cells after 48 hrs by sulforhodamine B assay; assay type: functional; details: UACC-62, 48 h; procedure, shortened: as §1
SNB-75 = assay: Growth inhibition of human SNB75 cells after 48 hrs by sulforhodamine B assay; assay type: functional; details: SNB-75, 48 h; procedure, shortened: as §1
CCRF-CEM = assay: Growth inhibition of human CCRF-CEM cells after 48 hrs by sulforhodamine B assay; assay type: functional; procedure, shortened: as §1
[13] = read-out: LC50 (the source's name)

| Compound | GI50 (SN12C) [µM] | GI50 [1] [µM] | GI50 (NCI-H226) [µM] | GI50 [2] [µM] | GI50 [3] [µM] | GI50 [4] [µM] | GI50 (SF-268) [µM] | GI50 [5] [µM] | GI50 (MCF7) [µM] | GI50 (DU-145) [µM] | GI50 [7] [µM] | GI50 (SR) [µM] | GI50 (MDA-MB-231) [µM] | GI50 (HL-60(TB)) [µM] | GI50 (HOP-62) [µM] | GI50 (NCI-H522) [µM] | GI50 [9] [µM] | GI50 [10] [µM] | GI50 (A498) [µM] | GI50 (IGROV-1) [µM] | also measured |
| --- | --- | --- | --- | --- | --- | --- | --- | --- | --- | --- | --- | --- | --- | --- | --- | --- | --- | --- | --- | --- | --- |
| COc1ccc(-c2cc(-c3cccn3C)c(C#N)c(=O)[nH]2)cc1OC | > 100 | 34.7 | > 100 | 30.9 | > 100 | > 100 | > 100 | 91.2 | > 100 | > 100 | 22.9 | 0.48 | > 100 | > 100 | > 100 | > 100 | 0.05 | > 100 | – | – | inhibition (INH) [6]: 17%; inhibition (INH) [8]: 31%; TGI [9]: 9.77 µM |
| CC1CCCc2c1nc(N)c(C#N)c2-c1cccn1C (stereo not drawn) | 30.2 | 69.1 | 64.6 | > 100 | 79.4 | 77.6 | > 100 | > 100 | > 100 | > 100 | > 100 | 3.39 | 69.2 | 0.42 | > 100 | 66.1 | 47.9 | > 100 | 91.2 | 70.8 | inhibition (INH) [6]: 9%; inhibition (INH) [8]: 16%; TGI (SR): 20.4 µM; CC50 (SR; [13]): 91.2 µM; GI50 [11]: > 100 µM; GI50 [12]: 33.1 µM; GI50 (SNB-75): 22.4 µM; TGI (SNB-75): 85.1 µM; GI50 (CCRF-CEM): > 100 µM |
| COc1ccc(-c2cc(-c3cccn3C)c(C#N)c(N)n2)cc1OC | 67.6 | 64.6 | > 100 | > 100 | 38.9 | 40.7 | 83.2 | 89.1 | 93.3 | 91.2 | 46.8 | 56.2 | 38 | 19.5 | > 100 | 40.7 | 5.13 | 83.2 | 83.2 | 95.5 | inhibition (INH) [6]: 19%; inhibition (INH) [8]: 33%; GI50 [11]: 97.7 µM; GI50 [12]: 87.1 µM; GI50 (SNB-75): 20.9 µM; TGI (SNB-75): 70.8 µM; GI50 (CCRF-CEM): 0.01 µM; LC50 (concentration causing net 50% loss of initial cells) (CCRF-CEM): 9.77 µM; TGI (CCRF-CEM): 3.98 µM |
| Cn1cccc1-c1cc(-c2ccccc2)[nH]c(=O)c1C#N | > 100 | 85.1 | > 100 | 31.7 | > 100 | > 100 | > 100 | > 100 | > 100 | > 100 | 29.1 | > 100 | 83.2 | > 100 | > 100 | > 100 | 0.11 | > 100 | 27.5 | > 100 | TGI [7]: 57.4 µM; GI50 [11]: > 100 µM; GI50 [12]: 97.7 µM; GI50 (SNB-75): 47.4 µM; GI50 (CCRF-CEM): > 100 µM; TGI [9]: 0.13 µM |
| Cn1cccc1-c1cc(-c2cccs2)[nH]c(=O)c1C#N | > 100 | > 100 | 69.2 | 52.5 | > 100 | > 100 | > 100 | > 100 | > 100 | > 100 | > 100 | > 100 | > 100 | > 100 | 83.2 | 25.7 | 10 | > 100 | 17.8 | 22.9 | GI50 [11]: 13.8 µM; TGI [11]: 27.5 µM; CC50 [11, 13]: 54.9 µM; GI50 [12]: 72.4 µM; GI50 (SNB-75): 38.1 µM; GI50 (CCRF-CEM): > 100 µM; TGI [9]: 40.7 µM |
| Cc1cc(C(C)(C)C)c(O)c(C(C)(C)C)c1 [BUTYLATED HYDROXYTOLUENE] | – | – | – | – | – | – | – | – | – | – | – | – | – | – | – | – | – | – | – | – | inhibition (INH) [6]: 20%; inhibition (INH) [8]: 36% |
| Cn1cccc1-c1cc(-c2ccccc2)nc(N)c1C#N | > 100 | 60.2 | > 100 | 95.5 | 53.7 | 46.8 | 79.4 | > 100 | > 100 | > 100 | > 100 | 35.5 | 67.6 | 0.76 | 81.3 | 61.6 | 0.01 | 33.9 | 91.2 | > 100 | inhibition (INH) [6]: 12%; inhibition (INH) [8]: 27%; GI50 [11]: > 100 µM; GI50 [12]: 44.7 µM; GI50 (SNB-75): 18.6 µM; TGI (SNB-75): 77.6 µM; GI50 (CCRF-CEM): 0.08 µM; LC50 (concentration causing net 50% loss of initial cells) (CCRF-CEM): 3.55 µM; TGI (CCRF-CEM): 0.38 µM; TGI [9]: 0.05 µM |
| Cn1cccc1-c1cc(-c2cccs2)nc(N)c1C#N | > 100 | > 100 | > 100 | > 100 | > 100 | 85.1 | > 100 | > 100 | > 100 | > 100 | > 100 | 5.37 | > 100 | > 100 | > 100 | > 100 | > 100 | > 100 | > 100 | > 100 | TGI (SR): 67.6 µM; GI50 [11]: > 100 µM; GI50 [12]: 87.1 µM; GI50 (SNB-75): 45.7 µM; GI50 (CCRF-CEM): > 100 µM |
| CC1CCCc2c1[nH]c(=O)c(C#N)c2-c1cccn1C (stereo not drawn) | > 100 | > 100 | > 100 | > 100 | > 100 | 69.2 | > 100 | > 100 | > 100 | > 100 | > 100 | > 100 | > 100 | > 100 | > 100 | > 100 | > 100 | > 100 | > 100 | > 100 | GI50 [11]: > 100 µM; GI50 [12]: > 100 µM; GI50 (SNB-75): 39.8 µM; GI50 (CCRF-CEM): > 100 µM |
